GAA850 FXN act: FXN promoter activators, primary screen, cell-based, luciferase luminescence, HEK293 lucGAA850 | HEK293 lucGAA850 FXN promoter luciferase reporter, 24 h; percent of 10 µM SAHA response | activation, % at 6 µM | 360,000 tested, 0.56% active | AID 540364, 2011;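 active = activation above the average of all compounds screened plus 3 SD, cutoff fixed separately per campaign, cut at about 7.5% in these data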
GalR3 antag: GalR3 antagonists in HEK293 cells, primary screen, cell-based, fluorescence readout; Galanin receptor type 3 (Homo sapiens), O60755; HEK293 GalR3-CNG cAMP membrane potential fluorescence; galR3 body fused to GalR1 C-terminus; inhibition, % at 3 µM; 360,000 tested, 0.44% active;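 active = inhibition above the screen-wide average plus 3 SD, cut at about 13% in these data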;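 note: forskolin and galanin both at EC90 stimulate the cells; cAMP rise reported by CNG channel membrane potential dye signal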
Target sequence (O60755 1-299 limits assumed): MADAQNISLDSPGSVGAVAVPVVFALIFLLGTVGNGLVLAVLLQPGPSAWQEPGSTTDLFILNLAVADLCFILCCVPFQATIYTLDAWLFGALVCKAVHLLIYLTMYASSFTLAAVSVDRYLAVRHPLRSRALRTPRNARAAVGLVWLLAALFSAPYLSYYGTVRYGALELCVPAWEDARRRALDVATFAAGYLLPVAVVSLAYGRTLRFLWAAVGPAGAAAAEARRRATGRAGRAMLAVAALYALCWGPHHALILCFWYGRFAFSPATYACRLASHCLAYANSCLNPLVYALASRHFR
NR2E3 ag-1: inhibitors of NR2E3-RetCOR corepressor binding, primary screen, NR2E3 agonist project, biochemical, TR-FRET, GST-NR2E3, biotin-RetCOR; Photoreceptor-specific nuclear receptor (Homo sapiens), Q9Y5X4; 1536-well; inhibition of corepressor binding, % at 4.78 µM; 320,000 tested, 0.12% active; AID 2300, 2010;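 active = percent inhibition above the cutoff of mean plus 3 SD of all tested compounds, set per screening campaign, cut at about 20% in these data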
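Material: NR2E3–RetCOR corepressor complex / Amount: 1.35 nM GST-NR2E3 / Medium: Tris pH 7.5 / Compound: single nominal compound dose of 4.8 µM / Incubation: 5 h at 4 °C / Technique: TR-FRET, Eu(K)-anti-GST donor, streptavidin-D2 acceptor, ex 340, em 617/671 nm / Read-out basis: percent loss of FRET ratio relative to control wells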
Env fusion inh: inhibitors of HIV-1 Env-driven cell-cell fusion, primary screen, HeLa-JRFL effector, CEM21 target cells, luciferase; 360,000 tested, 1.1% active; inhibition, % at 12.3 µM;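 active = mean replicate inhibition score of at least 50 and every replicate individually at or above 50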
V-ATPase pHluor: regulators of yeast V-ATPase proton pumping, primary screen, pHLuorin cytosolic pH fluorescence. S. cerevisiae. response, % at 10 µM. 350,000 tested, 0.37% active; in the data active = response mostly above about 7.3%, no sharp cut-off; inactive = mostly below about 5.4%; note: actives read high
NR2E3 ag-2: NR2E3 agonists in two-hybrid cells, primary screen, cell-based, luminescence, CHO-S, Gal4-NCOR/VP16-NR2E3 | luciferase | inhibition of corepressor binding, % at 3.98 µM | 360,000 tested, 0.35% active;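 active = inhibition above the mean of all tested compounds plus 3 SD, cut at about 70% in these data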;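 note: higher means lower luciferase signal from less NR2E3 corepressor binding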
GAA30 FXN cntr: GAA30 FXN promoter activators, confirmation, counter-screen for GAA850 frataxin promoter activator project, cell-based, luminescence, HEK293, lucGAA30, triplicate; activation, % at 6 µM; 1,900 tested, 66% active; shares compounds with GAA850 FXN act; HEK293 lucGAA30 FXN promoter luciferase, 24 h; DMSO = 0%, 5 µM ipriflavone = 100%;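 active = mean activation above the mean of solvent-only control wells plus 3 SD, cut at about 22% in these data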;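 note: counterscreen of GAA850 promoter hits where activity marks nonselective or luminescence artifacts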
FXN GAA850 conf: FXN GAA850 promoter activators in reporter cells, confirmation, cell-based, luminescence, HEK293 lucGAA850, triplicate; shares compounds with GAA850 FXN act; HEK293 lucGAA850 FXN promoter luciferase reporter, 24 h; 100% = activation by SAHA; activation, % at 6 µM; 1,900 tested, 86% active; AID 588351, 2011;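 active = mean activation above a set limit taken from the primary screen, cut at about 8% in these data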
Large screens that a line does not name were inactive (follow-up assays come after a bar, where shown). Compounds with a hit are over-represented: about 2.2% of the library has one in this group of screens.

CCN(C=C1CC2C3CC=C4CC(O)CCC4(C)C3CCC2(C)C1=O)CC (centres undefined)	none (no result: NR2E3 ag-1)
O=[N+]([O-])c1ccc(O)c([N+](=O)[O-])c1	none (no result: GalR3 antag, Env fusion inh)
CCNC(=O)[C@H]1O[C@@H](n2cnc3c(N)ncnc32)[C@H](O)[C@@H]1O	GAA850 FXN act 8.6 | GAA30 FXN cntr 35 | FXN GAA850 conf 18
Cc1ccc(N2C(=O)NC(=O)/C(=C\C=C\c3ccco3)C2=O)cc1	GAA850 FXN act 8.0 | GAA30 FXN cntr inactive | FXN GAA850 conf 20
COC(=O)C(O)(c1ccc(NC(=S)NC(=O)c2ccccc2)cc1)C(F)(F)F (centres undefined)	none
O=C1NC(=O)N(Cc2ccco2)C(=O)/C1=C/C=C/c1ccco1	GAA850 FXN act 10 | GAA30 FXN cntr inactive | FXN GAA850 conf 26
C=C1C(C)C2C(Cc3ccccc3)NC(=O)C23C(OC(C)=O)C=CC(C)(O)CC(C)CC=CC3C1O (centres undefined)	GAA850 FXN act 7.6 (no result: NR2E3 ag-1) | GAA30 FXN cntr inactive | FXN GAA850 conf 23
COc1cc2c(cc1OC)CN(c1ccc([N+](=O)[O-])c(C(F)(F)F)c1)CC2	none
COC1/C=C/C=C(\C)Cc2cc(O)c(Cl)c(c2)N(C)C(=O)CC(OC(=O)C(C)C)C2(C)OC2C(C)C2CC1(O)NC(=O)O2 (centres undefined)	GAA850 FXN act 19, Env fusion inh 56 (no result: NR2E3 ag-1) | GAA30 FXN cntr inactive | FXN GAA850 conf 21
CN1CC[C@@H]2CN[C@H](c3ccccc3)C[C@@H]21	none (no result: GAA850 FXN act, NR2E3 ag-1, V-ATPase pHluor, NR2E3 ag-2)
C/C(=N\N1CCCCC1c1cccnc1)c1c(O)n(C2CCCCC2)c(=S)[nH]c1=O (centres undefined)	GAA850 FXN act 8.2 | GAA30 FXN cntr inactive | FXN GAA850 conf 17
Cc1ccc(N2C(=O)NC(=O)/C(=C\C=C\c3ccco3)C2=O)cc1C	GAA850 FXN act 8.4 (no result: Env fusion inh) | GAA30 FXN cntr inactive | FXN GAA850 conf inactive
CCCCCP(=O)(O)c1ccccc1	none
CN1CCN(c2ccc3c(c2)S(=O)(=O)c2ccccc2C3=O)CC1	GAA850 FXN act 8.8 | GAA30 FXN cntr 97 | FXN GAA850 conf 35
O=[N+]([O-])c1ccc(Cl)c([N+](=O)[O-])c1	GAA850 FXN act 8.0 (no result: GalR3 antag) | GAA30 FXN cntr 38 | FXN GAA850 conf 78
O=C1NC(=O)N(c2ccccc2)C(=O)/C1=C/C=C/c1ccco1	none
Oc1ccc(CC2CC3CCN2CC3)cc1O (centres undefined)	none (no result: Env fusion inh)
c1cncc(C2Nc3cccc4cccc(c34)N2)c1	GAA850 FXN act 12 | GAA30 FXN cntr 26 | FXN GAA850 conf inactive
O=C1NC(=O)N(Cc2ccccc2)C(=O)/C1=C\C=C\c1ccco1	GAA850 FXN act 13 | GAA30 FXN cntr inactive | FXN GAA850 conf 31
CN1C(=O)/C(=C/c2ccc(N3CCCCCC3)o2)C(=O)NC1=S	GAA850 FXN act 9.9 | GAA30 FXN cntr 100 | FXN GAA850 conf 47
OC[C@@H](O)CCl	none (no result: GAA850 FXN act, GalR3 antag, Env fusion inh, V-ATPase pHluor, NR2E3 ag-2)
CCCC/C(C)=C/[C@@H](NP(=O)(c1ccccc1)c1ccccc1)c1ccccc1	GAA850 FXN act 9.2, Env fusion inh 84 | GAA30 FXN cntr inactive | FXN GAA850 conf inactive
CCCCCn1c(=O)c(C(=O)Nc2nc(CC(=O)OCC)cs2)c(O)c2ccccc21	none
CN1CCN(S(=O)(=O)c2ccc(Cl)nc2)CC1	none

Bioassay records from PubChem.
